# pKi: −log10 of the molar value.
# Test system: Mycobacterium tuberculosis
# Test: Antimycobacterial activity against isoniazid/rifampicin/ethambutol/pyrazinamide/streptomycin/kanamycin/para-aminosalicylic acid/prothionamide multidrug-resistant Mycobacterium tuberculosis assessed as inhibition of bacterial growth under GAST medium condition after 7 to 14 days by broth microdilution method
# Type: functional
# Details: time 7-14 day
# Outline: (§1)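 Clinical MDR/XDR Mtb strains tested by broth microdilution in GAST or 7H9 with tyloxapol (0.05%), BSA fraction V (5 g/L) and NaCl (0.8 g/L) plus a carbon source. Compounds were dosed from DMSO stocks against DMSO vehicle controls. Inoculum was 10⁴-10⁵ cells per assay, with growth monitored at days 7 and 14. MIC is the concentration causing >99% inhibition.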
row,Structure (SMILES),MIC
1,CCCCCCCCCCCC(=O)NS(=O)(=O)OC[C@H]1O[C@@H](n2cnc3c(N)ncnc32)[C@H](O)[C@@H]1O,25 µM
2,C=CCCCCCCCCC(=O)NS(=O)(=O)OC[C@H]1O[C@@H](n2cnc3c(N)ncnc32)[C@H](O)[C@@H]1O,3.13 µM
3,Nc1ncnc2c1ncn2[C@@H]1O[C@H](COS(=O)(=O)NC(=O)CCCCCCCCCCOc2ccccc2)[C@@H](O)[C@H]1O,6.25 µM
4,CCCCCCCCCCCCCC(=O)NS(=O)(=O)OC[C@H]1O[C@@H](n2cnc3c(N)ncnc32)[C@H](O)[C@@H]1O,12.5 µM
5,CCCCCCCCCOCC(=O)NS(=O)(=O)OC[C@H]1O[C@@H](n2cnc3c(N)ncnc32)[C@H](O)[C@@H]1O,1.56 µM
6,[N-]=[N+]=NCCCCCCCCCCCC(=O)NS(=O)(=O)OC[C@H]1O[C@@H](n2cnc3c(N)ncnc32)[C@H](O)[C@@H]1O,3.13 µM
7,NNC(=O)c1ccncc1 [ISONIAZID],> 8 µM

# Test system: Mycobacterium tuberculosis
# Test: Antimycobacterial activity against isoniazid/rifampicin/ethambutol/para-aminosalicylic acid extensively drug-resistant Mycobacterium tuberculosis assessed as inhibition of bacterial growth under 7H9 medium condition after 7 to 14 days by broth microdilution method
# Type: functional
# Details: time 7-14 day
# Outline: as §1
row,Structure (SMILES),MIC
1,CCCCCCCCCCCC(=O)NS(=O)(=O)OC[C@H]1O[C@@H](n2cnc3c(N)ncnc32)[C@H](O)[C@@H]1O,6.25 µM
2,C=CCCCCCCCCC(=O)NS(=O)(=O)OC[C@H]1O[C@@H](n2cnc3c(N)ncnc32)[C@H](O)[C@@H]1O,12.5 µM
3,Nc1ncnc2c1ncn2[C@@H]1O[C@H](COS(=O)(=O)NC(=O)CCCCCCCCCCOc2ccccc2)[C@@H](O)[C@H]1O,12.5 µM
4,CCCCCCCCCCCCCC(=O)NS(=O)(=O)OC[C@H]1O[C@@H](n2cnc3c(N)ncnc32)[C@H](O)[C@@H]1O,6.25 µM
5,CCCCCCCCCOCC(=O)NS(=O)(=O)OC[C@H]1O[C@@H](n2cnc3c(N)ncnc32)[C@H](O)[C@@H]1O,6.25 µM
6,[N-]=[N+]=NCCCCCCCCCCCC(=O)NS(=O)(=O)OC[C@H]1O[C@@H](n2cnc3c(N)ncnc32)[C@H](O)[C@@H]1O,12.5 µM
7,NNC(=O)c1ccncc1 [ISONIAZID],2 µM

# Test system: Mycobacterium tuberculosis
# Test: Antimycobacterial activity against isoniazid/rifampicin/ethambutol/pyrazinamide/streptomycin/kanamycin/para-aminosalicylic acid/prothionamide multidrug-resistant Mycobacterium tuberculosis assessed as inhibition of bacterial growth under 7H9 medium condition after 7 to 14 days in presence of tylo-xapol by broth microdilution method
# Type: functional
# Details: time 7-14 day
# Outline: as §1
row,Structure (SMILES),MIC
1,CCCCCCCCCCCC(=O)NS(=O)(=O)OC[C@H]1O[C@@H](n2cnc3c(N)ncnc32)[C@H](O)[C@@H]1O,12.5 µM
2,C=CCCCCCCCCC(=O)NS(=O)(=O)OC[C@H]1O[C@@H](n2cnc3c(N)ncnc32)[C@H](O)[C@@H]1O,6.25 µM
3,Nc1ncnc2c1ncn2[C@@H]1O[C@H](COS(=O)(=O)NC(=O)CCCCCCCCCCOc2ccccc2)[C@@H](O)[C@H]1O,12.5 µM
4,CCCCCCCCCCCCCC(=O)NS(=O)(=O)OC[C@H]1O[C@@H](n2cnc3c(N)ncnc32)[C@H](O)[C@@H]1O,12.5 µM
5,CCCCCCCCCOCC(=O)NS(=O)(=O)OC[C@H]1O[C@@H](n2cnc3c(N)ncnc32)[C@H](O)[C@@H]1O,12.5 µM
6,[N-]=[N+]=NCCCCCCCCCCCC(=O)NS(=O)(=O)OC[C@H]1O[C@@H](n2cnc3c(N)ncnc32)[C@H](O)[C@@H]1O,6.25 µM
7,NNC(=O)c1ccncc1 [ISONIAZID],2 µM

# Test system: Mycobacterium tuberculosis
# Test: Antimycobacterial activity against isoniazid/rifampicin/ethambutol/streptomycin/ofloxacin/para-aminosalicylic acid/prothionamide multidrug-resistant Mycobacterium tuberculosis assessed as inhibition of bacterial growth under GAST medium condition after 7 to 14 days by broth microdilution method
# Type: functional
# Details: time 7-14 day
# Outline: as §1
row,Structure (SMILES),MIC
1,CCCCCCCCCCCC(=O)NS(=O)(=O)OC[C@H]1O[C@@H](n2cnc3c(N)ncnc32)[C@H](O)[C@@H]1O,12.5 µM
2,C=CCCCCCCCCC(=O)NS(=O)(=O)OC[C@H]1O[C@@H](n2cnc3c(N)ncnc32)[C@H](O)[C@@H]1O,3.13 µM
3,Nc1ncnc2c1ncn2[C@@H]1O[C@H](COS(=O)(=O)NC(=O)CCCCCCCCCCOc2ccccc2)[C@@H](O)[C@H]1O,625 µM
4,CCCCCCCCCCCCCC(=O)NS(=O)(=O)OC[C@H]1O[C@@H](n2cnc3c(N)ncnc32)[C@H](O)[C@@H]1O,12.5 µM
5,CCCCCCCCCOCC(=O)NS(=O)(=O)OC[C@H]1O[C@@H](n2cnc3c(N)ncnc32)[C@H](O)[C@@H]1O,6.25 µM
6,[N-]=[N+]=NCCCCCCCCCCCC(=O)NS(=O)(=O)OC[C@H]1O[C@@H](n2cnc3c(N)ncnc32)[C@H](O)[C@@H]1O,625 µM
7,NNC(=O)c1ccncc1 [ISONIAZID],8 µM

# Test system: Mycobacterium tuberculosis
# Test: Antimycobacterial activity against isoniazid/rifampicin/ethambutol/pyrazinamide/streptomycin/kanamycin/para-aminosalicylic acid/prothionamide multidrug-resistant Mycobacterium tuberculosis assessed as inhibition of bacterial growth under 7H9 medium condition after 7 to 14 days by broth microdilution method
# Type: functional
# Details: time 7-14 day
# Outline: as §1
row,Structure (SMILES),MIC
1,CCCCCCCCCCCC(=O)NS(=O)(=O)OC[C@H]1O[C@@H](n2cnc3c(N)ncnc32)[C@H](O)[C@@H]1O,12.5 µM
2,C=CCCCCCCCCC(=O)NS(=O)(=O)OC[C@H]1O[C@@H](n2cnc3c(N)ncnc32)[C@H](O)[C@@H]1O,50 µM
3,Nc1ncnc2c1ncn2[C@@H]1O[C@H](COS(=O)(=O)NC(=O)CCCCCCCCCCOc2ccccc2)[C@@H](O)[C@H]1O,12.5 µM
4,CCCCCCCCCCCCCC(=O)NS(=O)(=O)OC[C@H]1O[C@@H](n2cnc3c(N)ncnc32)[C@H](O)[C@@H]1O,25 µM
5,CCCCCCCCCOCC(=O)NS(=O)(=O)OC[C@H]1O[C@@H](n2cnc3c(N)ncnc32)[C@H](O)[C@@H]1O,12.5 µM
6,[N-]=[N+]=NCCCCCCCCCCCC(=O)NS(=O)(=O)OC[C@H]1O[C@@H](n2cnc3c(N)ncnc32)[C@H](O)[C@@H]1O,50 µM
7,NNC(=O)c1ccncc1 [ISONIAZID],2 µM

# Target: T1, Long-chain-fatty-acid--AMP ligase FadD32 (Mycobacterium tuberculosis (strain ATCC 25618 / H37Rv), UniProt O53580)
# T1 sequence (O53580 whole entry): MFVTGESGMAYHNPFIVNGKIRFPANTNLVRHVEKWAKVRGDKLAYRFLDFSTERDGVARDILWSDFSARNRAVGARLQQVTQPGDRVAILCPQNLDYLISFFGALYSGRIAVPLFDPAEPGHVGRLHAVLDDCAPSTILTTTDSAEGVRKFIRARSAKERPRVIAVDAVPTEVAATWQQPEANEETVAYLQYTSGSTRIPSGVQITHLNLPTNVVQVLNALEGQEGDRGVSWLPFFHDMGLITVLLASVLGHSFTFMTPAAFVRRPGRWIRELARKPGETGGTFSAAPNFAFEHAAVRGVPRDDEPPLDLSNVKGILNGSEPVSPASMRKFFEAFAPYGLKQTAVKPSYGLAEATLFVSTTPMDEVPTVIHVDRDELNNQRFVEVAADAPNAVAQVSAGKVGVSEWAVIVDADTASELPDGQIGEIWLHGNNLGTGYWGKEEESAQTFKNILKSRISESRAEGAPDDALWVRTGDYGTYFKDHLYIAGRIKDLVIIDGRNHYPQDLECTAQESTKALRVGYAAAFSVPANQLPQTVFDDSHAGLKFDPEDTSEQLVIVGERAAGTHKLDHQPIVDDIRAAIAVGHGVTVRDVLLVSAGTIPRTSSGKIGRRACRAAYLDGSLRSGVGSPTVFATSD
# Test: Inhibition of Mycobacterium tuberculosis H37Rv FAAL32 expressed in Escherichia coli BL21(DE3) cells incubated for 2 hrs in presence of [C14] fatty acid by SDS-PAGE analysis
# Details: read-out: Ki(app)
row,Structure (SMILES),pKi
1,CCCCCCCCCCCCOP(=O)(O)OC[C@H]1O[C@@H](n2cnc3c(N)ncnc32)[C@H](O)[C@@H]1O,6.96

# Test system: Mycobacterium tuberculosis
# Test: Antimycobacterial activity against isoniazid/rifampicin/ethambutol/kanamycin/ofloxacin multidrug-resistant Mycobacterium tuberculosis assessed as inhibition of bacterial growth under 7H9 medium condition after 7 to 14 days by broth microdilution method
# Type: functional
# Details: time 7-14 day
# Outline: as §1
row,Structure (SMILES),MIC
1,CCCCCCCCCCCC(=O)NS(=O)(=O)OC[C@H]1O[C@@H](n2cnc3c(N)ncnc32)[C@H](O)[C@@H]1O,6.25 µM
2,C=CCCCCCCCCC(=O)NS(=O)(=O)OC[C@H]1O[C@@H](n2cnc3c(N)ncnc32)[C@H](O)[C@@H]1O,625 µM
3,Nc1ncnc2c1ncn2[C@@H]1O[C@H](COS(=O)(=O)NC(=O)CCCCCCCCCCOc2ccccc2)[C@@H](O)[C@H]1O,12.5 µM
4,CCCCCCCCCCCCCC(=O)NS(=O)(=O)OC[C@H]1O[C@@H](n2cnc3c(N)ncnc32)[C@H](O)[C@@H]1O,3.13 µM
5,CCCCCCCCCOCC(=O)NS(=O)(=O)OC[C@H]1O[C@@H](n2cnc3c(N)ncnc32)[C@H](O)[C@@H]1O,6.25 µM
6,[N-]=[N+]=NCCCCCCCCCCCC(=O)NS(=O)(=O)OC[C@H]1O[C@@H](n2cnc3c(N)ncnc32)[C@H](O)[C@@H]1O,625 µM
7,NNC(=O)c1ccncc1 [ISONIAZID],2 µM

# Test system: Mycobacterium tuberculosis
# Test: Antimycobacterial activity against isoniazid/rifampicin/ethambutol/para-aminosalicylic acid extensively drug-resistant Mycobacterium tuberculosis assessed as inhibition of bacterial growth under GAST medium condition after 7 to 14 days by broth microdilution method
# Type: functional
# Details: time 7-14 day
# Outline: as §1
row,Structure (SMILES),MIC
1,CCCCCCCCCCCC(=O)NS(=O)(=O)OC[C@H]1O[C@@H](n2cnc3c(N)ncnc32)[C@H](O)[C@@H]1O,6.25 µM
2,C=CCCCCCCCCC(=O)NS(=O)(=O)OC[C@H]1O[C@@H](n2cnc3c(N)ncnc32)[C@H](O)[C@@H]1O,3.13 µM
3,CCCCCCCCCCCCCC(=O)NS(=O)(=O)OC[C@H]1O[C@@H](n2cnc3c(N)ncnc32)[C@H](O)[C@@H]1O,6.25 µM
4,CCCCCCCCCOCC(=O)NS(=O)(=O)OC[C@H]1O[C@@H](n2cnc3c(N)ncnc32)[C@H](O)[C@@H]1O,0.78 µM
5,[N-]=[N+]=NCCCCCCCCCCCC(=O)NS(=O)(=O)OC[C@H]1O[C@@H](n2cnc3c(N)ncnc32)[C@H](O)[C@@H]1O,3.13 µM
6,NNC(=O)c1ccncc1 [ISONIAZID],4 µM

# Test system: Mycobacterium tuberculosis
# Test: Antimycobacterial activity against isoniazid/rifampicin/ethambutol/kanamycin/ofloxacin multidrug-resistant Mycobacterium tuberculosis assessed as inhibition of bacterial growth under GAST medium condition after 7 to 14 days by broth microdilution method
# Type: functional
# Details: time 7-14 day
# Outline: as §1
row,Structure (SMILES),MIC
1,CCCCCCCCCCCC(=O)NS(=O)(=O)OC[C@H]1O[C@@H](n2cnc3c(N)ncnc32)[C@H](O)[C@@H]1O,3.13 µM
2,C=CCCCCCCCCC(=O)NS(=O)(=O)OC[C@H]1O[C@@H](n2cnc3c(N)ncnc32)[C@H](O)[C@@H]1O,3.13 µM
3,CCCCCCCCCCCCCC(=O)NS(=O)(=O)OC[C@H]1O[C@@H](n2cnc3c(N)ncnc32)[C@H](O)[C@@H]1O,6.25 µM
4,CCCCCCCCCOCC(=O)NS(=O)(=O)OC[C@H]1O[C@@H](n2cnc3c(N)ncnc32)[C@H](O)[C@@H]1O,0.39 µM
5,[N-]=[N+]=NCCCCCCCCCCCC(=O)NS(=O)(=O)OC[C@H]1O[C@@H](n2cnc3c(N)ncnc32)[C@H](O)[C@@H]1O,3.13 µM
6,NNC(=O)c1ccncc1 [ISONIAZID],4 µM

# Test system: Mycobacterium tuberculosis
# Test: Antimycobacterial activity against isoniazid/rifampicin/ethambutol/streptomycin/ofloxacin/para-aminosalicylic acid/prothionamide multidrug-resistant Mycobacterium tuberculosis assessed as inhibition of bacterial growth under 7H9 medium condition after 7 to 14 days by broth microdilution method
# Type: functional
# Details: time 7-14 day
# Outline: as §1
row,Structure (SMILES),MIC
1,CCCCCCCCCCCC(=O)NS(=O)(=O)OC[C@H]1O[C@@H](n2cnc3c(N)ncnc32)[C@H](O)[C@@H]1O,12.5 µM
2,C=CCCCCCCCCC(=O)NS(=O)(=O)OC[C@H]1O[C@@H](n2cnc3c(N)ncnc32)[C@H](O)[C@@H]1O,25 µM
3,Nc1ncnc2c1ncn2[C@@H]1O[C@H](COS(=O)(=O)NC(=O)CCCCCCCCCCOc2ccccc2)[C@@H](O)[C@H]1O,50 µM
4,CCCCCCCCCCCCCC(=O)NS(=O)(=O)OC[C@H]1O[C@@H](n2cnc3c(N)ncnc32)[C@H](O)[C@@H]1O,12.5 µM
5,CCCCCCCCCOCC(=O)NS(=O)(=O)OC[C@H]1O[C@@H](n2cnc3c(N)ncnc32)[C@H](O)[C@@H]1O,50 µM
6,[N-]=[N+]=NCCCCCCCCCCCC(=O)NS(=O)(=O)OC[C@H]1O[C@@H](n2cnc3c(N)ncnc32)[C@H](O)[C@@H]1O,25 µM
7,NNC(=O)c1ccncc1 [ISONIAZID],8 µM

# Reference: ChEMBL document CHEMBL4765357, “Development of small-molecule inhibitors of fatty acyl-AMP and fatty acyl-CoA ligases in Mycobacterium tuberculosis” (Eur J Med Chem, 2020)
